Where “and” joins values, the source holds several entries; their conditions need not be identical. Equal values may be shown once. Calls of active or inactive are those of the source. No cut-off for these calls is given here.
Assays:
[1] = target: T1, Isocitrate dehydrogenase [NADP] cytoplasmic (Homo sapiens, UniProt O75874, R132H); test: Allosteric inhibition of IDH1 R132H mutant (unknown origin) expressed in HEK293T cells assessed as reduction in 2-HG production incubated for 48 hrs by LC-MS/MS analysis; assay type: cell-based
Method in brief: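 HEK293T cells reverse-transfected with pcDNA3.1 IDH1 R132H (Lipofectamine 2000), 6 h at 37 °C in 1% FBS plating medium, then assay medium. Compound added in DMSO (0.15% final), 48 h at 37 °C. Medium 2-HG quantified by HILIC LC-MS/MS with D3-2-HG internal standard, normalised to Hoechst nuclear count. Mean of two biological replicates.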

[2] = target: T1, Isocitrate dehydrogenase [NADP] cytoplasmic; test: Inhibition of IDH1 R132H mutant (unknown origin) using alpha-ketoglutarate and NADPH incubated for 60 mins by fluorescence based assay
HeLa = test: Cytotoxicity in human HeLa cells; assay type: cell-based
[3] = target: Isocitrate dehydrogenase [NADP] cytoplasmic (Homo sapiens, UniProt O75874); test: Inhibition of wild type IDH1 (unknown origin) using alpha-ketoglutarate and NADPH incubated for 30 mins by fluorescence based assay
Isocitrate dehydrogenase [NADP] cytoplasmic (Homo sapiens, UniProt O75874), sequence (O75874 whole entry): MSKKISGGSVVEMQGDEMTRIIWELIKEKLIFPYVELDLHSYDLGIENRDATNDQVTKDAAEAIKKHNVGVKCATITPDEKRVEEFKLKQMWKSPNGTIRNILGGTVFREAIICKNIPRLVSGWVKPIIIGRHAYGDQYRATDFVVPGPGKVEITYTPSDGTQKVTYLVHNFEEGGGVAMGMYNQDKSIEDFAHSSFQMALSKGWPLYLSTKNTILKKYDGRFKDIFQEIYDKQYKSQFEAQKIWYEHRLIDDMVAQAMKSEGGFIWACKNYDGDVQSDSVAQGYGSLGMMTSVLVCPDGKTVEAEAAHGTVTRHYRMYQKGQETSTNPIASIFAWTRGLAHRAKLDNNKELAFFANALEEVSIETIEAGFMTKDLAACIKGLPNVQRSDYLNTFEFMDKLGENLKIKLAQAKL

T1 sequence (O75874 2-414 R132H limits assumed): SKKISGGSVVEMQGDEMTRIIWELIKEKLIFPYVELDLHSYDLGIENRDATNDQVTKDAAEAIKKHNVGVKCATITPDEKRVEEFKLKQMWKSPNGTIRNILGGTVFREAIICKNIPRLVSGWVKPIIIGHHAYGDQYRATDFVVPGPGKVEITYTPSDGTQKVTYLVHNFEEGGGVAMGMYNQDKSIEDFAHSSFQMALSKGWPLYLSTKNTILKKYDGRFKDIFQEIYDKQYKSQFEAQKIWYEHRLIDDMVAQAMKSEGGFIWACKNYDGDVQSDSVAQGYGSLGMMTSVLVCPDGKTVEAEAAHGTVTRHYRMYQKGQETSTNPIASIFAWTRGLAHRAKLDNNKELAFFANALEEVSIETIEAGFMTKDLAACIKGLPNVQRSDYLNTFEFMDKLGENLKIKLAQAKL

Row | Compound | IC50 [2] | also measured
1 | CC(C)CCOc1nc(N2CCC[C@@H](CC(=O)O)C2)ccc1C(=O)NC1C2CC3CC1CC(O)(C3)C2 (some centres undefined) | 1.3 µM | IC50 [1]: 8.5 µM; IC50 (HeLa): > 30 µM
2 | CC(C)CCSc1nc(N2C[C@@H]3[C@H](C2)[C@H]3C(=O)O)ccc1C(=O)NC1C2CC3CC1CC(O)(C3)C2 (some centres undefined) | 1.63 µM and 1.4 µM | inhibition [3]: inactive
3 | COc1nc(N2CCC[C@@H](CC(=O)O)C2)ccc1C(=O)NC1CCCCC1 | > 50 µM | IC50 [1]: > 30 µM; IC50 (HeLa): > 30 µM
4 | CC(C)CCOc1nc(N2C[C@@H]3[C@H](C2)[C@H]3C(=O)O)ccc1C(=O)Nc1ccc(O)cc1 | 5 µM | 
5 | CC(C)CC(C)Oc1nc(N2CCC[C@@H](CC(=O)O)C2)ccc1C(=O)NC1CCCCC1 (some centres undefined) | 12 µM | 
6 | O=C(O)C[C@@H]1CCCN(c2ccc(C(=O)NC3CCCCC3)c(OCc3ccc(F)cc3)n2)C1 | 8.8 µM | 
7 | Cc1cccc(COc2nc(N3CCC[C@@H](CC(=O)O)C3)ccc2C(=O)NC2CCCCC2)c1 | 4.6 µM | 
8 | O=C(O)C[C@@H]1CCCN(c2ccc(C(=O)NC3CCCCC3)c(OC3CCOCC3)n2)C1 | > 50 µM | 
9 | CC(C)CCNc1nc(N2CCC[C@@H](CC(=O)O)C2)ccc1C(=O)NC1CCCCC1 | > 50 µM | 
10 | CC(C)CCOc1nc(N2C[C@@H]3[C@H](C2)[C@H]3C(=O)O)ccc1C(=O)N(C)Cc1ccccc1 | 7.4 µM | 
11 | CC(C)CCOc1nc(N2C[C@@H]3[C@H](C2)[C@H]3C(=O)O)ccc1C(=O)NC(C)C1C2CC3CC1CC(O)(C3)C2 (some centres undefined) | 0.23 µM | 
12 | CC(C)CCOc1nc(N2C[C@@H]3[C@H](C2)[C@H]3C(=O)O)ccc1C(=O)NC1C2CC3CC(C2)CC1C3 (some centres undefined) | > 50 µM | 
13 | CC(C)CCOc1nc(N2C[C@@H]3[C@H](C2)[C@H]3C(=O)O)ccc1C(=O)NCc1ccccc1 | 9.4 µM | 
14 | CCCCOc1nc(N2CCC[C@@H](CC(=O)O)C2)ccc1C(=O)NC1CCCCC1 | 12 µM | 
15 | COC12CC3CC(C1)C(NC(=O)c1ccc(N4C[C@@H]5[C@H](C4)[C@H]5C(=O)O)nc1OCCC(C)C)C(C3)C2 (some centres undefined) | 0.27 µM | 
16 | CC(C)CCOc1nc(N2C[C@@H]3[C@H](C2)[C@H]3C(=O)O)ccc1C(=O)NCc1cccc(Cl)c1 | 6.5 µM | 
17 | Cc1ccccc1[C@@H](C)Oc1nc(N2CCC[C@@H](CC(=O)O)C2)ccc1C(=O)NC1CCCCC1 | 5.8 µM | 
18 | CC(C)CCOc1nc(N2C[C@@H]3[C@H](C2)[C@H]3C(=O)O)ccc1C(=O)NCc1ccc(O)cc1 | 6.6 µM | 
19 | O=C(O)C[C@@H]1CCCN(c2ccc(C(=O)NC3CCCCC3)c(OCC3CC3)n2)C1 | 30 µM | 
20 | CCOC(=O)[C@H]1[C@@H]2CN(c3ccc(C(=O)NC4C5CC6CC4CC(O)(C6)C5)c(OCCC(C)C)n3)C[C@@H]21 (some centres undefined) | 13.5 µM | 
21 | CC(C)CCSc1nc(N2CCC[C@@H](CC(=O)O)C2)ccc1C(=O)NC1C2CC3CC1CC(O)(C3)C2 (some centres undefined) | 10.1 µM and 7.6 µM | inhibition [3]: inactive
22 | O=C(O)C[C@@H]1CCCN(c2ccc(C(=O)NC3CCCCC3)c(SCc3ccccc3F)n2)C1 | 21 µM | 
23 | O=C(O)C[C@@H]1CCCN(c2ccc(C(=O)NC3CCCCC3)c(OC3CCCCC3)n2)C1 | 12 µM | 
24 | CCCC(C)Oc1nc(N2CCC[C@@H](CC(=O)O)C2)ccc1C(=O)NC1CCCCC1 (some centres undefined) | 12 µM | 
25 | CC(C)CCOc1nc(N2CC[C@H](CC(=O)O)C2)ccc1C(=O)NC1C2CC3CC1CC(O)(C3)C2 (some centres undefined) | 1.2 µM | 

Further lines, with some results ahead:

Row | IC50 [2] | Compound | also measured
26 | 2.3 µM and 2.2 µM | O=C(O)C[C@H]1CCN(c2ccc(C(=O)NC3C4CC5CC3CC(O)(C5)C4)c(SC3CCCCC3)n2)C1 (some centres undefined) | inhibition [3]: inactive
27 | 5.6 µM | O=C(O)C[C@@H]1CCCN(c2ccc(C(=O)NC3CCCCC3)c(OCc3ccccc3F)n2)C1 | IC50 [1]: 16 µM; IC50 (HeLa): > 30 µM
28 | 3.9 µM | CC(C)CCOc1nc(N2C[C@@H]3[C@H](C2)[C@H]3C(=O)O)ccc1C(=O)NC1CCCCCC1 | 
29 | 3 µM and 1.6 µM | O=C(NC1C2CC3CC1CC(O)(C3)C2)c1ccc(N2C[C@@H]3[C@H](C2)[C@H]3C(=O)O)nc1SC1CCCC1 (some centres undefined) | inhibition [3]: inactive
30 | 5.4 µM | CC(C)CCOc1nc(N2C[C@@H]3[C@H](C2)[C@H]3C(=O)O)ccc1C(=O)N[C@H](C)c1ccccc1 | 
31 | 21 µM | CC(C)CCOc1nc(Nc2coc(C(=O)O)n2)ccc1C(=O)NC1C2CC3CC1CC(O)(C3)C2 (centres undefined) | 
32 | 3 µM | CC(C)CCOc1nc(-c2ccc(C(=O)O)cc2)ccc1C(=O)NC1C2CC3CC1CC(O)(C3)C2 (centres undefined) | 
33 | > 50 µM | CC(C)CCOc1nc(N2C[C@@H]3[C@H](C2)[C@H]3C(=O)O)ccc1NC(=O)C1CCCCC1 | 
34 | 26 µM | CC(C)COc1nc(N2CCC[C@@H](CC(=O)O)C2)ccc1C(=O)NC1CCCCC1 | 
35 | > 50 µM | COc1ccc(COc2nc(N3CCC[C@@H](CC(=O)O)C3)ccc2C(=O)NC2CCCCC2)cc1 | 
36 | 5.6 µM | CC(C)CCOc1nc(N2C[C@@H]3[C@H](C2)[C@H]3C(=O)O)ccc1C(=O)NCc1cccnc1 | 
37 | > 50 µM | CC(C)CCOc1nc(Nc2nc(CC(=O)O)cs2)ccc1C(=O)NC1C2CC3CC1CC(O)(C3)C2 (centres undefined) | 
38 | 4.4 µM | CC(C)CCOc1nc(N2C[C@@H]3[C@H](C2)[C@H]3C(=O)O)ccc1C(=O)N[C@@H](C)c1ccccc1 | 
39 | 17 µM | CC(C)CCOc1nc(N2C[C@@H]3[C@H](C2)[C@H]3C(=O)O)ccc1C(=O)N(C)C1CCCCC1 | 
40 | 3.2 µM | CC(C)CCOc1nc(N2C[C@@H]3[C@H](C2)[C@H]3C(=O)O)ccc1C(=O)Nc1cccc(CO)c1 | 
41 | 7 µM | O=C(O)C[C@@H]1CCCN(c2ccc(C(=O)NC3CCCCC3)c(OCc3ccccc3Cl)n2)C1 | 
42 | 3.4 µM | CC(C)CCOc1nc(N2CCC(C(=O)O)CC2)ccc1C(=O)NC1C2CC3CC1CC(O)(C3)C2 (centres undefined) | 
43 | 14 µM | CC1CC1COc1nc(N2CCC[C@@H](CC(=O)O)C2)ccc1C(=O)NC1CCCCC1 (some centres undefined) | 
44 | 14 µM | CCC(C)(C)Oc1nc(N2CCC[C@@H](CC(=O)O)C2)ccc1C(=O)NC1CCCCC1 | 

Reference: ChEMBL document CHEMBL4680101, “Discovery and Optimization of Allosteric Inhibitors of Mutant Isocitrate Dehydrogenase 1 (R132H IDH1) Displaying Activity in Human Acute Myeloid Leukemia Cells” (J Med Chem, 2016)
